Data reported in the RNAGym collection of RNA variant scans (doi:10.1126/science.aae0568).
This sample holds only a part of the variants without activity.

B1: tRNA (parent)
chain: GUUCCGUUGGCGUAAUGGUAACGCGUCUCCCUCCUAAGGAGAAGACUGCGGGUUCGAGUCCCGUACGGAACG

Variants of: B1
Experiment: yeast fitness relative to wild type (ratio to wild type); higher = fitter; tRNA-Arg(CCU), competitive growth, 37 C, YPD
Procedure, shortened: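 For this measurement, the tRNA-Arg(CCU) gene was varied by chemical synthesis at a 3% per-site mutation rate across 69 sites, and each variant was placed at the native genomic locus in Saccharomyces cerevisiae. The pooled strains went through a 24-hour competition in YPD at 37°C in six parallel replicates, with amplicons from start and end populations read by 100-nucleotide paired-end sequencing. Darwinian fitness relative to wild type followed from the change in each genotype's frequency. Genotypes needed ≥ 100 starting reads, and estimates < 0.5 were set to 0.5.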

Compared with GUUCCGUUGGUGUAAUGGUAUCGCGUCUCCCUCCUAAGGACAAGACUGCGGGUUCGAGUCCCGUACGGAACG, GUUCCGUUGGUGUAAUGGUAACGCGUCUCCCUCCUCAGGAGAAGACUGCGGGUUCGAGUCCCGUACGCAACG is lower in yeast fitness: 0.603 for the first, at most 0.5 for the second.

Going from GUUCCGUUGGUGUAAUGGUAACGCGUCUCCCUCCUUAGGAGAAGACUGCGGGUUCGAGUCCCGUACGGAUCG to GUUCCGUUGGUGUAAUGGUAACGCGUCUCCCUCCUUAGAAGAAGACUGCGGGUUCGAGUCCCGUACGGAACG, the yeast fitness falls from 0.694 to at most 0.5.

Compared with GUUCCGUUGGUGUAAUGGUAACGCGUCUCCCUCCUACGGAGGUGACUGCGGGUUCGAGUCCAGUACGGAACG, GUUCCGUUGGUGUAAUGGUAACGCGUCUCCCUCCUAGGGAGAAGACUGCGGGUUCGAGUCCCGUACGGAACG is higher in yeast fitness: at most 0.5 for the first, 0.896 for the second.

Going from GUUCCGUUGGUGUAAUGGUAACGCGUCUCCCUCCUAGGGAGAAGACUACGGGUUCGAGUCCCGUACGGAACG to GUUCCGUUGGUGUAAUGGUAACGCGUCUCCCUCCUAGGGAGAAGACUGCGAGUUCGAGUCCCGUACGGAACG, the yeast fitness falls from 0.597 to 0.568.

GUUCCGUUGGUGUAAUGGUAACGCGUCUCCCUCCUAAGGGGAACACUGCGGGCUAGAGUCCCGUUCGGAACG and GUUCCGUUGGUGUAAUGGUAACGCGUCUCCCUCCUAAGGGGAAGACGGCGGGUUCGAGUCCCGUACGGAACG cannot be ordered by yeast fitness: at most 0.5 for the first, at most 0.5 for the second.

First: GUUCCGUUGGUGUAAUGGUAACGCGUCUCCCUCCUAAGGAGCAGACUGCGGGUUCGAGUCCCGUACGGAACG
Second: GUUCCGUUGGUGUAAUGGUAACGCGUCUCCCUCCUAAGGAGCAGACUGCGGGUUCGCGUCCCGUACGGAACG
The yeast fitness of the first is higher: 0.91 for the first, at most 0.5 for the second.

Going from GUUCCGUUGGUGUAAUGGUAACGCGUCUCCCUCCUAAGGAGCAGACUGUGGGUUCGAGUCCCGUACGGAACG to GUUCCGUUGGUGUAAUGGUAACGCGUCUCCCUCCUAAGGAGGAGACUGCGGGUUCGAGUCCCGUACGGAACG, the yeast fitness rises from 0.734 to 0.917.

GUUCCGUUGGUGUAAUGGUAACGCGUCUCCCUCCUAAGGAGGAGACUGCGGGUUCGAGUCCGGUACGGUACG and GUUCCGUUGGUGUAAUGGUAACGCGUCUCCCUCCUAAGGAGGAGACUGCGUGUUCGUGUCCCGUACGGAACG cannot be ordered by yeast fitness: at most 0.5 for the first, at most 0.5 for the second.

Compared with GUUCCGUUGGUGUAAUGGUAACGCGUCUCCCUCCUAAGGAGACGACUGCGGGUUCGAGUCCCGUAUGGAACG, GUUCCGUUGGUGUAAUGGUAACGCGUCUCCCUCCUAAGGAGAAGCCUGCGGGUUCGAGUCCCGUACGGAACG is higher in yeast fitness: 0.699 for the first, 0.836 for the second.

First: GUUCCGUUGGUGUAAUGGUAACGCGUCUCCCUCCUAAGGAGAAGCCUGCGGCUUCGAGUCUCGUACGGAACG
Second: GUUCCGUUGGUGUAAUGGUAACGCGUCUCCCUCCUAAGGAGAAGGCUGCGGAUUCGAGUCCCGUACGGAACG
The yeast fitness of the first is lower: at most 0.5 for the first, 0.63 for the second.

First: GUUCCGUUGGUGUAAUGGUAACGCGUCUCCCUCCUAAGGAGAAGGCUGCGGCUUCGAGUCCCGUACGGAACG
Second: GUUCCGUUGGUGUAAUGGUAACGCGUCUCCCUCCUAAGGAGAAGGCUGCGGGCUCGAGUCCCGUACGGAACG
The yeast fitness of the first is lower: at most 0.5 for the first, 0.637 for the second.

Compared with GUUCCGUUGGUGUAAUGGUAACGCGUCUCCCUCCUAAGGAGAAGUCUGCGGGUUCGAGUCCCGUACGGAACG, GUUCCGUUGGUGUAAUGGUAACGCGUCUCCCUCCUAAGGAGAAGUCUGCGGGUUCGAGUCCCGUUCGGAACG is lower in yeast fitness: 0.951 for the first, 0.82 for the second.

First: GUUCCGUUGGUGUAAUGGUAACGCGUCUCCCUCCUAAGGAGAAGUCUGCGGGUUCGAGUCGCGUCCGGAACG
Second: GUUCCGUUGGUGUAAUGGUAACGCGUCUCCCUCCUAAGGAGAAGUCUGCGGGUUCGAGUCCCGUAAGGAACG
The yeast fitness of the first is lower: at most 0.5 for the first, 0.659 for the second.

First: GUUCCGUUGGUGUAAUGGUAACGCGUCUCCCUCCUAAGGAGAAGUCUGCGGGUUCGAUUCCCGUACGGAACG
Second: GUUCCGUUGGUGUAAUGGUAACGCGUCUCCCUCCUAAGGAGAAGACUGCGGGUUCGUGUGCCGUACGCAACG
The yeast fitness of the first is higher: 0.562 for the first, at most 0.5 for the second.

First: GUUCCGUUGGUGUAAUGGUAACGCGUCUCCCUCCUAAGGAGAAGACUGCGGGUUCGAGUCCCGUACGGCACG
Second: GUUCCGUUGGUGUAAUGGUAAAGCGUCUCCCUCCUAAGGUGAAGAUUGCGGGUUCGAGUCUCGUACGGAACG
The yeast fitness of the first is higher: 0.905 for the first, at most 0.5 for the second.

First: GUUCCGUUGGUGUAAUGGUAAAGCGUCUGCCUUCUAAGGAGAAGACUGCGGGUUCGAGUCCCGUACGGACCG
Second: GUUCCGUUGGUGUAAUGGUAAAGCGUCUGCCUUCCAAGGAGAAGACUGCGGGUUCGAGUCCCGUACGGACCG
The yeast fitness of the first is higher: 0.551 for the first, at most 0.5 for the second.

Going from GUUCCGUUGGUGUAAUGGUAAGGCGUCUCCCUCCUGAGGAGAAGACUGCGGGUUCGAGUCCCGUACGGAACG to GUUCCGUUGGUGUAAUGGUAAGGCGUCUCCCUCCUAAGGAGAAGACUGCGGGUUCGAGUCCCGUACGGACCG, the yeast fitness falls from 0.675 to 0.669.

GUUCCGUUGGUGUAAUGGUAAGGCGUUUCCGUCCUAAGGAGAAGACUGCGGGUUCGAGUCCCGUACGGAACG and GUUCCGUUGGUGUAAUGGUAAGGCGUCUCCCUCGUAAGGAGAAGACUGCGGGUUCGAGUCCCGUACGGACCG cannot be ordered by yeast fitness: at most 0.5 for the first, at most 0.5 for the second.

Going from GUUCCGUUGGUGUAAUGGUAAGGCGUCUCCCUCCUAAGGAGAAGACUGCGGGUUCGAGUCCUGUACGCAACG to GUUCCGUUGGUGUAAUGGUAAUGCGUCUCCCUCCUAAGGAGACGACUGUGGGUUGGAGUCUCGUACGGAACG, the yeast fitness falls from 0.542 to at most 0.5.
